According to ChEMBL document CHEMBL3616459, “Antimicrobial peptides with potential for biofilm eradication: synthesis and structure activity relationship studies of battacin peptides” (J Med Chem, 2015):
Values after ≈ are worked out from the molar mass of the structure shown. Positions of bridges follow the written chain, without caps; N, C: chain ends. Non-standard residues stand in square brackets, D forms with d. Residues, ends and D or L forms follow the SMILES beside them. *: point of attachment. Myristoyl = CCCCCCCCCCCCCC(=O)*; X1 = CC(C)=CCC/C(C)=C/C(=O)*; dDab = NCC[C@@H](N)C(=O)O; X2 = CCC(C)CCC(O)CC(=O)*; Dab = NCC[C@H](N)C(=O)O

Assays:
Escherichia coli = assay: Antimicrobial activity against Escherichia coli after 24 hrs by spectrophotometry; type: functional
In short: (§1)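 Broth microdilution in Luria broth. Overnight culture from a single colony, grown at 28 °C (Ea1501, Psa) or 37 °C (E. coli, S. aureus), adjusted to OD600 0.6. Peptide dissolved in LB with 0.5% acetic acid as a dilution series; 50 μL peptide plus 50 μL culture per well, triplicates.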

[1] = Antimicrobial activity against Pseudomonas syringae pv. actinidiae 16027 after 24 hrs by spectrophotometry; type: functional; settings: Pseudomonas syringae, 16027, 24 h; in short: as §1
Pseudomonas aeruginosa = assay: Antimicrobial activity against Pseudomonas aeruginosa after 24 hrs by spectrophotometry; type: functional
Staphylococcus aureus = assay: Antimicrobial activity against Staphylococcus aureus after 24 hrs by spectrophotometry; type: functional; in short: as §1
Erwinia amylovora [2] = assay: Antimicrobial activity against Erwinia amylovora 1501 after 24 hrs by spectrophotometry; type: functional; settings: Erwinia amylovora, 1501, 24 h; in short: as §1
Erwinia amylovora [3] = assay: Antimicrobial activity against streptomycin-resistant Erwinia amylovora after 24 hrs by spectrophotometry; type: functional
In short: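 Broth microdilution in Luria broth; overnight culture grown at 28 °C, adjusted to OD600 0.6, mixed 1:1 with a dilution series of peptide prepared in LB containing 0.5% acetic acid. Three replicates per concentration.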

[4] = Hemolytic activity in mouse erythrocytes at 100 uM to 1 mM after 1 hr by spectrophotometry; type: ADME, cell-based, Erythrocyte; settings: read-out: Activity
In short: (§2)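 100 μL peptide (1 μM–1 mM in Tris buffer) plus 100 μL cells, incubated 1 h at 37 °C, triplicates. After centrifugation, supernatant A540 read. Percent hemolysis calculated relative to buffer (0%) and 0.1% Triton X-100 (100%) controls.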

[5] = Hemolytic activity in mouse erythrocytes at 100 uM after 1 hr by spectrophotometry; type: ADME, cell-based, Erythrocyte; settings: read-out: Activity; in short: as §2

Compound	MIC (Escherichia coli) [µM]	MIC [1] [µM]	MIC (Pseudomonas aeruginosa) [µM]	MIC (Staphylococcus aureus) [µM]	MIC (Erwinia amylovora [2]) [µM]	MIC (Erwinia amylovora [3]) [µM]	hemolysis at 1 h, 100 µM [4] [%]	hemolysis at 1 h, 100 µM [5] [%]
CCC(C)CCC(=O)N[C@H](CCN)C(=O)N[C@@H](CCN)C(=O)N[C@@H](CCN)C(=O)N[C@@H](CC(C)C)C(=O)N[C@@H](C)C(=O)N[C@@H](CCN)C(=O)N[C@@H](CCN)C(=O)N[C@@H](CC(C)C)C(=O)O (some centres undefined)	25 (≈ 23.2 µg/mL)	> 1000	> 1000	25 (≈ 23.2 µg/mL)	–	–	–	–
CCC(C)CCC(=O)N[C@H](CCN)C(=O)N[C@@H](CCN)C(=O)N[C@@H](CCN)C(=O)N[C@@H](C)C(=O)N[C@H](Cc1ccccc1)C(=O)N[C@@H](CCN)C(=O)N[C@@H](CCN)C(=O)N[C@@H](CC(C)C)C(=O)O (some centres undefined)	500 (≈ 481 µg/mL)	> 1000	> 1000	> 1000	–	–	–	–
CC(C)=CCC/C(C)=C/C(=O)N[C@H](CCN)C(=O)N[C@@H](CCN)C(=O)N[C@@H](CCN)C(=O)N[C@@H](CC(C)C)C(=O)N[C@H](Cc1ccccc1)C(=O)N[C@@H](CCN)C(=O)N[C@@H](CCN)C(=O)N[C@@H](CC(C)C)C(N)=O (X1-[dDab][Dab][Dab]L[dF][Dab][Dab]L-NH2)	24 (≈ 25 µg/mL)	14 (≈ 14.6 µg/mL)	48 (≈ 50 µg/mL)	48 (≈ 50 µg/mL)	24 (≈ 25 µg/mL)	48 (≈ 50 µg/mL)	–	–
CC(C)=CCC/C(C)=C/C(=O)N[C@H](CCN)C(=O)N[C@H]1CCNC(=O)[C@H](CC(C)C)NC(=O)[C@H](CCN)NC(=O)[C@H](CCN)NC(=O)[C@@H](Cc2ccccc2)NC(=O)[C@H](CC(C)C)NC(=O)[C@H](CCN)NC1=O	98 (≈ 100 µg/mL)	49 (≈ 50.2 µg/mL)	10 (≈ 10.2 µg/mL)	98 (≈ 100 µg/mL)	98 (≈ 100 µg/mL)	488 (≈ 500 µg/mL)	–	–
CN[C@@H]1[C@H](O[C@H]2[C@H](O[C@H]3[C@H](O)[C@@H](O)[C@H](N=C(N)N)[C@@H](O)[C@@H]3N=C(N)N)O[C@@H](C)[C@]2(O)C=O)O[C@@H](CO)[C@H](O)[C@H]1O [STREPTOMYCIN]	1 (≈ 0.582 µg/mL)	1 (≈ 0.582 µg/mL)	–	–	1 (≈ 0.582 µg/mL)	500 (≈ 291 µg/mL)	–	–
CCC(C)CCC(O)CC(=O)N[C@H](CCN)C(=O)N[C@H]1CCNC(=O)[C@H](CC(C)C)NC(=O)[C@H](CCN)NC(=O)[C@H](CCN)NC(=O)[C@@H](Cc2ccccc2)NC(=O)[C@H](CC(C)C)NC(=O)[C@H](CCN)NC1=O (some centres undefined) (X2-[dDab][Dab][Dab]L[dF][Dab][Dab]L; lactam 2-C)	10 (≈ 10.3 µg/mL)	5 (≈ 5.15 µg/mL)	5 (≈ 5.15 µg/mL)	> 50	24 (≈ 24.7 µg/mL)	24 (≈ 24.7 µg/mL)	–	–
CCC(C)CCC(=O)N[C@H](CCN)C(=O)N[C@@H](CCN)C(=O)N[C@@H](CCN)C(=O)N[C@@H](CC(C)C)C(=O)N[C@H](Cc1ccccc1)C(=O)N[C@@H](CCN)C(=O)N[C@@H](CCN)C(=O)N[C@@H](C)C(=O)O (some centres undefined)	15 (≈ 14.4 µg/mL)	10 (≈ 9.62 µg/mL)	5 (≈ 4.81 µg/mL)	5 (≈ 4.81 µg/mL)	–	–	–	–
CCC(C)CCC(=O)N[C@H](CCN)C(=O)N[C@H]1CCNC(=O)[C@H](CC(C)C)NC(=O)[C@H](CCN)NC(=O)[C@H](CCN)NC(=O)[C@@H](Cc2ccccc2)NC(=O)[C@H](CC(C)C)NC(=O)[C@H](CCN)NC1=O (some centres undefined)	15 (≈ 14.8 µg/mL)	5 (≈ 4.93 µg/mL)	2.5 (≈ 2.47 µg/mL)	101 (≈ 99.6 µg/mL)	15 (≈ 14.8 µg/mL)	25 (≈ 24.7 µg/mL)	2.02	–
CCCCCCCCCCCCCC(=O)N[C@H](CCCCN)C(=O)N[C@@H](CCCCN)C(=O)N[C@@H](CCCCN)C(=O)N[C@@H](CC(C)C)C(=O)N[C@H](Cc1ccccc1)C(=O)N[C@@H](CCCCN)C(=O)N[C@@H](CCCCN)C(=O)N[C@@H](CC(C)C)C(N)=O (Myristoyl-[dK]KKL[dF]KKL-NH2)	12 (≈ 14.9 µg/mL)	12 (≈ 14.9 µg/mL)	12 (≈ 14.9 µg/mL)	1 (≈ 1.24 µg/mL)	12 (≈ 14.9 µg/mL)	12 (≈ 14.9 µg/mL)	–	–
CCC(C)CCC(=O)N[C@H](CCN)C(=O)N[C@@H](CCN)C(=O)N[C@@H](CCN)C(=O)N[C@@H](CC(C)C)C(=O)N[C@H](Cc1ccccc1)C(=O)N[C@@H](C)C(=O)N[C@@H](CCN)C(=O)N[C@@H](CC(C)C)C(=O)O (some centres undefined)	100 (≈ 97.5 µg/mL)	100 (≈ 97.5 µg/mL)	50 (≈ 48.8 µg/mL)	500 (≈ 488 µg/mL)	–	–	–	–
CCC(C)CCC(=O)N[C@H](CCN)C(=O)N[C@@H](CCN)C(=O)N[C@@H](C)C(=O)N[C@@H](CC(C)C)C(=O)N[C@H](Cc1ccccc1)C(=O)N[C@@H](CCN)C(=O)N[C@@H](CCN)C(=O)N[C@@H](CC(C)C)C(=O)O (some centres undefined)	25 (≈ 24.4 µg/mL)	25 (≈ 24.4 µg/mL)	10 (≈ 9.75 µg/mL)	25 (≈ 24.4 µg/mL)	–	–	–	–
CCCCCCCCCCCCCC(=O)N[C@H](CCCCN)C(=O)N[C@H]1CCCCNC(=O)[C@H](CC(C)C)NC(=O)[C@H](CCCCN)NC(=O)[C@H](CCCCN)NC(=O)[C@@H](Cc2ccccc2)NC(=O)[C@H](CC(C)C)NC(=O)[C@H](CCCCN)NC1=O	81 (≈ 99.2 µg/mL)	12 (≈ 14.7 µg/mL)	409 (≈ 501 µg/mL)	81 (≈ 99.2 µg/mL)	81 (≈ 99.2 µg/mL)	20 (≈ 24.5 µg/mL)	–	–
CC(C)C[C@H](NC(=O)[C@H](CCN)NC(=O)[C@H](CCN)NC(=O)[C@@H](Cc1ccccc1)NC(=O)[C@H](CC(C)C)NC(=O)[C@H](CCN)NC(=O)[C@H](CCN)NC(=O)[C@H](N)CCN)C(N)=O (H-[dDab][Dab][Dab]L[dF][Dab][Dab]L-NH2)	100 (≈ 89.1 µg/mL)	5 (≈ 4.46 µg/mL)	2.5 (≈ 2.23 µg/mL)	> 1000	–	–	–	–
GENTAMICIN	–	–	< 1	2.5	–	–	–	–
CC(C)CCCC(=O)N[C@H](CCN)C(=O)N[C@@H](CCN)C(=O)N[C@@H](CC(C)C)C(=O)N[C@H](Cc1ccccc1)C(=O)N[C@@H](CCN)C(N)=O	10 (≈ 6.9 µg/mL)	1 (≈ 0.69 µg/mL)	1 (≈ 0.69 µg/mL)	2.5 (≈ 1.72 µg/mL)	–	–	1.14	–
CCC(C)CCC(=O)N[C@@H](C)C(=O)N[C@@H](CCN)C(=O)N[C@@H](CCN)C(=O)N[C@@H](CC(C)C)C(=O)N[C@H](Cc1ccccc1)C(=O)N[C@@H](CCN)C(=O)N[C@@H](CCN)C(=O)N[C@@H](CC(C)C)C(=O)O (some centres undefined)	500 (≈ 488 µg/mL)	100 (≈ 97.5 µg/mL)	25 (≈ 24.4 µg/mL)	> 1000	–	–	–	–
CCC(C)CCC(=O)N[C@H](CCN)C(=O)N[C@@H](CCN)C(=O)N[C@@H](CCN)C(=O)N[C@@H](CC(C)C)C(=O)N[C@H](Cc1ccccc1)C(=O)N[C@@H](CCN)C(=O)N[C@@H](C)C(=O)N[C@@H](CC(C)C)C(=O)O (some centres undefined)	5 (≈ 4.88 µg/mL)	2.5 (≈ 2.44 µg/mL)	5 (≈ 4.88 µg/mL)	5 (≈ 4.88 µg/mL)	–	–	–	–
CC(C)C[C@@H]1NC(=O)[C@H](CCN)NC(=O)[C@H](CCN)NC(=O)[C@@H](Cc2ccccc2)NC(=O)[C@H](CC(C)C)NC(=O)[C@H](CCN)NC(=O)[C@@H](NC(=O)[C@@H](CCN)NC(=O)OCC2c3ccccc3-c3ccccc32)CCNC1=O	19 (≈ 20.8 µg/mL)	19 (≈ 20.8 µg/mL)	2 (≈ 2.19 µg/mL)	2 (≈ 2.19 µg/mL)	19 (≈ 20.8 µg/mL)	32 (≈ 35.1 µg/mL)	–	41
CCCCCCCCCCCCCC(=O)N[C@H](CCN)C(=O)N[C@H]1CCNC(=O)[C@H](CC(C)C)NC(=O)[C@H](CCN)NC(=O)[C@H](CCN)NC(=O)[C@@H](Cc2ccccc2)NC(=O)[C@H](CC(C)C)NC(=O)[C@H](CCN)NC1=O	92 (≈ 99.8 µg/mL)	46 (≈ 49.9 µg/mL)	92 (≈ 99.8 µg/mL)	92 (≈ 99.8 µg/mL)	92 (≈ 99.8 µg/mL)	23 (≈ 24.9 µg/mL)	–	–
CCC(C)CCC(=O)N[C@H](CCN)C(=O)N[C@@H](C)C(=O)N[C@@H](CCN)C(=O)N[C@@H](CC(C)C)C(=O)N[C@H](Cc1ccccc1)C(=O)N[C@@H](CCN)C(=O)N[C@@H](CCN)C(=O)N[C@@H](CC(C)C)C(=O)O (some centres undefined)	25 (≈ 24.4 µg/mL)	2.5 (≈ 2.44 µg/mL)	2.5 (≈ 2.44 µg/mL)	2.5 (≈ 2.44 µg/mL)	–	–	–	–
CCCCCCCCCCCCCC(=O)N[C@H](CCN)C(=O)N[C@@H](CCN)C(=O)N[C@@H](CCN)C(=O)N[C@@H](CC(C)C)C(=O)N[C@H](Cc1ccccc1)C(=O)N[C@@H](CCN)C(=O)N[C@@H](CCN)C(=O)N[C@@H](CC(C)C)C(N)=O (Myristoyl-[dDab][Dab][Dab]L[dF][Dab][Dab]L-NH2)	5 (≈ 5.51 µg/mL)	14 (≈ 15.4 µg/mL)	14 (≈ 15.4 µg/mL)	5 (≈ 5.51 µg/mL)	9 (≈ 9.91 µg/mL)	14 (≈ 15.4 µg/mL)	76.9	–
